The species named for assay [1] is Rattus norvegicus. As to the kind of experiment: Percent decrease in triglyceride (TG) after 7 days at 0.05 percent in the diet of SD male rats in comparison to control animals. In kind it is functional. In outline: (§1)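 Normal SD male rats, five per group. Compound mixed into CE-2 powder diet at 50 mg/100 g (mg %), fed ad libitum for 7 days; controls received plain CE-2 powder. Total serum cholesterol measured by the Zak method and triglyceride by the Van Handel method after the feeding period. Activity expressed as percent depression versus the control-group mean. Single experiments.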

For assay [2], the species on record is Rattus norvegicus. As to the kind of experiment: Percent decrease in serum cholesterol (Cho) after 7 days at 0.05 percent in the diet of SD male rats in comparison to control animals. The assay is classed as functional. In outline: as §1

Structures are written as SMILES.

In the case of `CCCCCOC(=O)Cc1nc(-c2ccccc2)oc1-c1ccsc1`, the Reduction in the assay listed under Rattus norvegicus [1] is 30%; in the assay filed under Rattus norvegicus [2] it was 20%.
On the same counts, the results for `CCCCCOC(=O)Cc1nc(-c2ccc(F)cc2)oc1-c1ccsc1` are 20% and 13%.
As to `CCOC(=O)Cc1nc(-c2ccc(Br)cc2)oc1-c1ccc(F)cc1`, the Reduction is -5% in the assay listed under Rattus norvegicus [1] and 12% in the assay listed under Rattus norvegicus [2].
With `O=C(OCc1nc(-c2ccc(F)cc2)oc1-c1ccsc1)c1cccnc1`, the Reduction in the assay filed under Rattus norvegicus [1] turned out to be 17%; in the assay filed under Rattus norvegicus [2], 0%.
As for `CCOC(=O)Cc1nc(-c2ccccc2)oc1-c1cccs1`, the Reduction in the assay listed under Rattus norvegicus [1] amounted to 7%; in the assay filed under Rattus norvegicus [2], 11%.
For the molecule `NC(=O)Cc1nc(-c2ccc(F)cc2)oc1-c1ccsc1`, the Reduction in the assay listed under Rattus norvegicus [1] turned out to be 13%; in the assay listed under Rattus norvegicus [2], 19%.
Turning to `O=C(O)Cc1nc(-c2ccsc2)oc1-c1ccc(F)cc1`, the Reduction in the assay listed under Rattus norvegicus [1] is 31%; in the assay filed under Rattus norvegicus [2], 13%.
On the same counts, the results for `O=C(O)Cc1nc(-c2ccccc2)oc1-c1ccsc1` are 41% and 15%.
As to `COC(=O)Cc1nc(-c2ccc(Cl)cc2)oc1-c1ccsc1`, the Reduction in the assay filed under Rattus norvegicus [1] was 29%; in the assay listed under Rattus norvegicus [2], 14%.
On the same counts, the results for `CCN(CC)C(=O)Cc1nc(-c2ccc(F)cc2)oc1-c1ccsc1` are 2% and -2%.
With `CCOC(=O)Cc1nc(-c2ccc(C)cc2)oc1-c1ccsc1`, the Reduction in the assay filed under Rattus norvegicus [1] is given as 4%; in the assay listed under Rattus norvegicus [2], 5%.
In the case of `CCOC(=O)Cc1nc(-c2ccc(C)cc2)oc1-c1ccccc1`, the Reduction in the assay listed under Rattus norvegicus [1] is on record as -18%; in the assay listed under Rattus norvegicus [2], 5%.
With `CC(C)OC(=O)Cc1nc(-c2ccc(Cl)cc2)oc1-c1ccsc1`, the results for the Reduction in the assay filed under Rattus norvegicus [1] and in the assay listed under Rattus norvegicus [2] were 29% and 9%, respectively.
Regarding `O=C(O)Cc1nc(-c2ccccc2)oc1-c1ccccc1`, the results for the Reduction in the assay filed under Rattus norvegicus [1] and in the assay listed under Rattus norvegicus [2] were 20% and 6%, respectively.
As for `COc1ccc(-c2nc(CC(=O)O)c(-c3ccsc3)o2)cc1`, the results for the Reduction in the assay listed under Rattus norvegicus [1] and in the assay listed under Rattus norvegicus [2] were 26% and 3%, respectively.
Consider `CCCCCOC(=O)Cc1nc(-c2ccc(Cl)cc2)oc1-c1ccsc1`, for which the Reduction came to 45% in the assay listed under Rattus norvegicus [1] and 19% in the assay listed under Rattus norvegicus [2].
For `O=C(O)Cc1nc(-c2ccccc2Cl)oc1-c1ccsc1`, in that order: 22% and 1%.
On the same counts, the results for `CCCCOC(=O)Cc1nc(-c2ccc(Cl)cc2)oc1-c1ccsc1` are 17% and 22%.
Turning to `CCOC(=O)Cc1nc(-c2ccc(Cl)cc2)oc1-c1cccs1`, the figures for the Reduction in the assay listed under Rattus norvegicus [1] and in the assay filed under Rattus norvegicus [2] were -10% and 15%, respectively.
For `OCc1nc(-c2ccc(F)cc2)oc1-c1ccsc1`, in that order: -34% and -10%.
For the molecule `CCCCNC(=O)Cc1nc(-c2ccc(F)cc2)oc1-c1ccsc1`, the Reduction in the assay listed under Rattus norvegicus [1] is 13%; in the assay filed under Rattus norvegicus [2], -8%.
For `CCOC(=O)Cc1nc(-c2ccc(F)cc2)oc1-c1ccccc1`, the Reduction in the assay listed under Rattus norvegicus [1] was -4%; in the assay filed under Rattus norvegicus [2], 3%.
For `O=C(O)Cc1nc(-c2ccc(Cl)cc2)oc1-c1ccccc1`, in that order: 14% and 6%.
As to `O=C(O)Cc1nc(-c2ccc(F)cc2)oc1-c1cccs1`, the Reduction is listed as 27% in the assay listed under Rattus norvegicus [1] and 17% in the assay filed under Rattus norvegicus [2].
On the same counts, the results for `O=C(OCCc1nc(-c2ccc(F)cc2)oc1-c1ccsc1)c1cccnc1` are 3% and -2%.
In the case of `CCOC(=O)Cc1nc(-c2ccc(F)cc2)oc1-c1ccc(F)cc1`, the Reduction worked out at 39% in the assay filed under Rattus norvegicus [1] and 7% in the assay filed under Rattus norvegicus [2].
`C=CCOC(=O)Cc1nc(-c2ccc(Cl)cc2)oc1-c1ccsc1`: the Reduction in the assay filed under Rattus norvegicus [1] turned out to be 39%; in the assay listed under Rattus norvegicus [2], 11%.
On to `CCOC(=O)Cc1nc(-c2ccc(Br)cc2)oc1-c1ccccc1`, for which the Reduction in the assay filed under Rattus norvegicus [1] is given as -7%; in the assay listed under Rattus norvegicus [2] it was 10%.
Turning to `Cc1ccc(-c2nc(CC(=O)O)c(-c3ccsc3)o2)cc1`, the values for the Reduction in the assay listed under Rattus norvegicus [1] and in the assay filed under Rattus norvegicus [2] were 14% and 9%, respectively.
As to `CCOC(=O)CCc1nc(-c2ccc(Cl)cc2)oc1-c1ccsc1`, the results for the Reduction in the assay listed under Rattus norvegicus [1] and in the assay listed under Rattus norvegicus [2] were 34% and 0%, respectively.
On the same counts, the results for `CCOC(=O)Cc1nc(-c2ccccc2Cl)oc1-c1ccsc1` are 15% and -5%.
As for `O=C(O)c1ncoc1-c1ccccc1`, the Reduction in the assay filed under Rattus norvegicus [1] amounted to 11%; in the assay listed under Rattus norvegicus [2], 2%.
`CCOC(=O)C(C)c1nc(-c2ccc(F)cc2)oc1-c1ccsc1` (centres undefined): the values for the Reduction in the assay filed under Rattus norvegicus [1] and in the assay filed under Rattus norvegicus [2] were 19% and 6%, respectively.
`CCOC(=O)Cc1nc(-c2ccc(OC)cc2)oc1-c1ccsc1`: the Reduction in the assay filed under Rattus norvegicus [1] is reported as 0%; in the assay filed under Rattus norvegicus [2] it was 4%.
`O=C(Cc1nc(-c2ccc(Cl)cc2)oc1-c1ccsc1)OCc1cccnc1`: the figures for the Reduction in the assay filed under Rattus norvegicus [1] and in the assay filed under Rattus norvegicus [2] were 3% and 13%, respectively.
For `NC(=O)Cc1nc(-c2ccccc2)oc1-c1ccsc1`, in that order: 3% and 20%.
As to `CCOC(=O)c1nc(-c2ccccc2)oc1-c1ccccc1`, the results for the Reduction in the assay filed under Rattus norvegicus [1] and in the assay listed under Rattus norvegicus [2] were -30% and 9%, respectively.
For `O=C(O)Cc1nc(-c2ccccc2)oc1-c1cccs1`, the Reduction is recorded as 28% in the assay listed under Rattus norvegicus [1] and -4% in the assay listed under Rattus norvegicus [2].
For `CCOC(=O)Cc1nc(-c2ccc(Cl)cc2)oc1-c1ccc(F)cc1`, in that order: 3% and 22%.
For `CCOC(=O)Cc1nc(-c2cccc(Cl)c2)oc1-c1ccsc1`, in that order: 61% and 8%.
In the case of `CC(C)OC(=O)Cc1nc(-c2ccc(F)cc2)oc1-c1ccsc1`, the Reduction in the assay filed under Rattus norvegicus [1] is 27%; in the assay filed under Rattus norvegicus [2], 8%.
On the same counts, the results for `O=C(O)CCc1nc(-c2ccc(Cl)cc2)oc1-c1ccsc1` are 51% and 5%.
Regarding `O=C(O)Cc1nc(-c2ccc(Cl)cc2)oc1-c1ccsc1`, the Reduction in the assay listed under Rattus norvegicus [1] is recorded as 43%; in the assay listed under Rattus norvegicus [2], 16%.
Consider `CCOC(=O)Cc1nc(-c2ccc(Cl)c(Cl)c2)oc1-c1ccsc1`, for which the results for the Reduction in the assay filed under Rattus norvegicus [1] and in the assay listed under Rattus norvegicus [2] were 17% and 14%, respectively.
For `CC(C(=O)O)c1nc(-c2ccc(F)cc2)oc1-c1ccsc1` (centres undefined), the Reduction amounted to 40% in the assay listed under Rattus norvegicus [1] and 6% in the assay filed under Rattus norvegicus [2].
For `COC(=O)c1nc(-c2ccc(F)cc2)oc1-c1ccsc1`, in that order: 16% and 5%.
On the same counts, the results for `CCCCOC(=O)Cc1nc(-c2ccccc2)oc1-c1ccsc1` are 21% and 15%.
`CCOC(=O)Cc1nc(-c2ccccc2)oc1-c1ccccc1`: the Reduction in the assay filed under Rattus norvegicus [1] was found to be 6%; in the assay listed under Rattus norvegicus [2] it was 13%.
Turning to `C=CCc1nc(-c2ccc(F)cc2)oc1-c1ccsc1`, the Reduction in the assay filed under Rattus norvegicus [1] is on record as 3%; in the assay listed under Rattus norvegicus [2], -2%.
In the case of `CCOC(=O)Cc1nc(-c2ccc(Cl)cc2)oc1-c1ccc(C)s1`, the values for the Reduction in the assay filed under Rattus norvegicus [1] and in the assay filed under Rattus norvegicus [2] were 39% and 4%, respectively.
On to `CCNC(=O)Cc1nc(-c2ccc(F)cc2)oc1-c1ccsc1`, for which the Reduction in the assay listed under Rattus norvegicus [1] is recorded as 23%; in the assay filed under Rattus norvegicus [2] it was -5%.
On the same counts, the results for `NC(=O)Cc1nc(-c2ccc(Cl)cc2)oc1-c1ccsc1` are 12% and 16%.
